Results published in ChEMBL document CHEMBL1926556, “Synthesis and biological activities of 2-[(heteroaryl)methyl]imidazolines” (Bioorg Med Chem, 2012).
Active and inactive are the calls of the source. No cut-off for these calls is given here.

How the values were obtained:
[1] = biological target: T1, Adrenergic receptor alpha-2 (Rattus norvegicus, UniProt P22086+P19328+P22909); test: Displacement of […] from adrenoceptor alpha2 in Sprague-Dawley rat brain membranes after 45 mins by scintillation counting; type: cell membranes, Membrane
T1 sequence (P22086 whole entry): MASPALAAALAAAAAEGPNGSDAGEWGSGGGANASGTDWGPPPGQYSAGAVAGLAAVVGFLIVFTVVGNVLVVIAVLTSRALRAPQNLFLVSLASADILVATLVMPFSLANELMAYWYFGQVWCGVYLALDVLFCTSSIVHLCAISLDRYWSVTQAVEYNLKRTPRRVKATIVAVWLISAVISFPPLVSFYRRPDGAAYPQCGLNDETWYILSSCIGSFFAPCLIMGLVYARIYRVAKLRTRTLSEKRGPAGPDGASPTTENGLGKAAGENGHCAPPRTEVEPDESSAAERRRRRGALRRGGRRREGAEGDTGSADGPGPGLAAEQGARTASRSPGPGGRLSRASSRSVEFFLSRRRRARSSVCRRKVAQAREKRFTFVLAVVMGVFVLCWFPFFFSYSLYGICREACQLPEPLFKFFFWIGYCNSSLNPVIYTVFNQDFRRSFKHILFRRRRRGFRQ
T1 sequence (P19328 whole entry): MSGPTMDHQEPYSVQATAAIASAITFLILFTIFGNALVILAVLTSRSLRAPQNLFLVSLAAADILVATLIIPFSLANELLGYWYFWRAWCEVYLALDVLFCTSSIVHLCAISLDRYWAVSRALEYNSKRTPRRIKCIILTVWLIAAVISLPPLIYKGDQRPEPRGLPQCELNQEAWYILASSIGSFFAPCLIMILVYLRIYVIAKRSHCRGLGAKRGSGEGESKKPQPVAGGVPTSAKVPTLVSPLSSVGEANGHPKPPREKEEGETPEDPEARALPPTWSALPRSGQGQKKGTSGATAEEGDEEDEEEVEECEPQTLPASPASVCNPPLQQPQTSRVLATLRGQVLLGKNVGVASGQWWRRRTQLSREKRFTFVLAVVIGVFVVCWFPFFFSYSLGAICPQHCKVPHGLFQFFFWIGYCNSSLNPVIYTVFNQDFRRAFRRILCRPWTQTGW
T1 sequence (P22909 whole entry): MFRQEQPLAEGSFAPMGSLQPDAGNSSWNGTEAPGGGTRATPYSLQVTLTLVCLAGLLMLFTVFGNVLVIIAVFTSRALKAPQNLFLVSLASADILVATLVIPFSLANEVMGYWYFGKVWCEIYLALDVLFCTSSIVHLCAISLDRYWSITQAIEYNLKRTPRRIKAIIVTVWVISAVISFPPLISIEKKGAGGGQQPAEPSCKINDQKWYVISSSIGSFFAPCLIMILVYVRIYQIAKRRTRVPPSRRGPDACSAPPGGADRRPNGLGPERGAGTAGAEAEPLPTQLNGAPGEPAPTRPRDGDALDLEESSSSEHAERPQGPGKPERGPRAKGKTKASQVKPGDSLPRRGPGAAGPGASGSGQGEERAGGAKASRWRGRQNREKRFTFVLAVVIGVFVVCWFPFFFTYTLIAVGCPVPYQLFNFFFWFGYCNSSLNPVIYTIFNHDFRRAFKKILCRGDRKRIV
Summary of the method: (§1)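 Crude P2 membranes from male Sprague–Dawley rat brain (250–280 g), 0.2–0.3 mg protein. Radioligand 1 nM: [3H]2BFI for I2, [3H]prazosin for α1, [3H]RX821002 for α2. Non-specific binding defined by 10 µM BU224 (I2), 10 µM phenylephrine (α1) or 10 µM rauwolscine (α2). 11 concentrations from 0.01 nM to 100 µM, triplicate, 45 min at RT. Filtration and scintillation counting; Ki by Cheng–Prusoff.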

[2] = biological target: T2, Adrenergic receptor alpha-1 (Rattus norvegicus, UniProt P15823+P23944+P43140); test: Displacement of [3H]prazosin from adrenoceptor alpha1 in Sprague-Dawley rat brain after 45 mins by scintillation counting; summary of the method: as §1
T2 sequence (P15823 whole entry): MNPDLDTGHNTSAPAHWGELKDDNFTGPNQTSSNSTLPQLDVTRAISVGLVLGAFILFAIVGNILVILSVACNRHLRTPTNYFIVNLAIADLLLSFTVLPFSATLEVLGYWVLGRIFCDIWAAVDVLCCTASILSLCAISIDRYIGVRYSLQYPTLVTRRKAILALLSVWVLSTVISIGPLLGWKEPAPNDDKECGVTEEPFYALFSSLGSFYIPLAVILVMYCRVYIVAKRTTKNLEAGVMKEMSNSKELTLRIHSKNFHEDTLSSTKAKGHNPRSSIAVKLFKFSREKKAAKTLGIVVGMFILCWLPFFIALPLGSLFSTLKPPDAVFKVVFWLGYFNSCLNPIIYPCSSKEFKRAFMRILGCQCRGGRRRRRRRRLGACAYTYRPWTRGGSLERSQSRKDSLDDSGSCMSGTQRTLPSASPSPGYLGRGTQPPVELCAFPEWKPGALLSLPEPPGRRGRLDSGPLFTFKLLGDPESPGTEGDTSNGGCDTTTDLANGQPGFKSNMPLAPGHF
T2 sequence (P23944 whole entry): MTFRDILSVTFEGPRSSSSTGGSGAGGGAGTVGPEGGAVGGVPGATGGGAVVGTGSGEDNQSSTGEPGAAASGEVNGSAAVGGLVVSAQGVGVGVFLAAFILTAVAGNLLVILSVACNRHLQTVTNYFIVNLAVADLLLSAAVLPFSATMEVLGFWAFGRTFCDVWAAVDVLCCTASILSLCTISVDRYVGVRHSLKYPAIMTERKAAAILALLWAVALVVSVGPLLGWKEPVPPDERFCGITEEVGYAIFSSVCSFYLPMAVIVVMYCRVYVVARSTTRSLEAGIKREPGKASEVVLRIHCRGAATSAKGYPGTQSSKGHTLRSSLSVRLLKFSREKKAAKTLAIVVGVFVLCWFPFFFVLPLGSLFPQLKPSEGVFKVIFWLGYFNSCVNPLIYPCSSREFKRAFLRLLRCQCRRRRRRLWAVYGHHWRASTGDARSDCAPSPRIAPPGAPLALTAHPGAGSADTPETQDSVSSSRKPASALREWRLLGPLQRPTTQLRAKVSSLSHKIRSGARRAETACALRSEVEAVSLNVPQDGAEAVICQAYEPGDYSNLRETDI
T2 sequence (P43140 whole entry): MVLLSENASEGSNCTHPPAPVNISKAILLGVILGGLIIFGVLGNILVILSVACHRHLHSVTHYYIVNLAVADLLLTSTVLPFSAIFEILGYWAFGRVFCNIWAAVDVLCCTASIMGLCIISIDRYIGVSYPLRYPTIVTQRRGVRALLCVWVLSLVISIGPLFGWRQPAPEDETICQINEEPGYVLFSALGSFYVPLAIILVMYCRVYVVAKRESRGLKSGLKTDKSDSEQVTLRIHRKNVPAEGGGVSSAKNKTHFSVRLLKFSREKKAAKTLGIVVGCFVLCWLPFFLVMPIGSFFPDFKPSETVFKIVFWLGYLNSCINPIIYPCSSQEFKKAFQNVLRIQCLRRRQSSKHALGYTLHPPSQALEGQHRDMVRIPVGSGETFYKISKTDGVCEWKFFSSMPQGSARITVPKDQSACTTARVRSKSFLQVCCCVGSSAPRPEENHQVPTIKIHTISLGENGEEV

[3] = biological target: Nischarin (Rattus norvegicus, UniProt Q4G017); test: Displacement of [3H]clonidine from imidazoline I1 receptor in Sprague-Dawley rat kidney membranes after 45 mins by scintillation counting; type: cell membranes, Membrane
Chain of Nischarin (Q4G017 whole entry): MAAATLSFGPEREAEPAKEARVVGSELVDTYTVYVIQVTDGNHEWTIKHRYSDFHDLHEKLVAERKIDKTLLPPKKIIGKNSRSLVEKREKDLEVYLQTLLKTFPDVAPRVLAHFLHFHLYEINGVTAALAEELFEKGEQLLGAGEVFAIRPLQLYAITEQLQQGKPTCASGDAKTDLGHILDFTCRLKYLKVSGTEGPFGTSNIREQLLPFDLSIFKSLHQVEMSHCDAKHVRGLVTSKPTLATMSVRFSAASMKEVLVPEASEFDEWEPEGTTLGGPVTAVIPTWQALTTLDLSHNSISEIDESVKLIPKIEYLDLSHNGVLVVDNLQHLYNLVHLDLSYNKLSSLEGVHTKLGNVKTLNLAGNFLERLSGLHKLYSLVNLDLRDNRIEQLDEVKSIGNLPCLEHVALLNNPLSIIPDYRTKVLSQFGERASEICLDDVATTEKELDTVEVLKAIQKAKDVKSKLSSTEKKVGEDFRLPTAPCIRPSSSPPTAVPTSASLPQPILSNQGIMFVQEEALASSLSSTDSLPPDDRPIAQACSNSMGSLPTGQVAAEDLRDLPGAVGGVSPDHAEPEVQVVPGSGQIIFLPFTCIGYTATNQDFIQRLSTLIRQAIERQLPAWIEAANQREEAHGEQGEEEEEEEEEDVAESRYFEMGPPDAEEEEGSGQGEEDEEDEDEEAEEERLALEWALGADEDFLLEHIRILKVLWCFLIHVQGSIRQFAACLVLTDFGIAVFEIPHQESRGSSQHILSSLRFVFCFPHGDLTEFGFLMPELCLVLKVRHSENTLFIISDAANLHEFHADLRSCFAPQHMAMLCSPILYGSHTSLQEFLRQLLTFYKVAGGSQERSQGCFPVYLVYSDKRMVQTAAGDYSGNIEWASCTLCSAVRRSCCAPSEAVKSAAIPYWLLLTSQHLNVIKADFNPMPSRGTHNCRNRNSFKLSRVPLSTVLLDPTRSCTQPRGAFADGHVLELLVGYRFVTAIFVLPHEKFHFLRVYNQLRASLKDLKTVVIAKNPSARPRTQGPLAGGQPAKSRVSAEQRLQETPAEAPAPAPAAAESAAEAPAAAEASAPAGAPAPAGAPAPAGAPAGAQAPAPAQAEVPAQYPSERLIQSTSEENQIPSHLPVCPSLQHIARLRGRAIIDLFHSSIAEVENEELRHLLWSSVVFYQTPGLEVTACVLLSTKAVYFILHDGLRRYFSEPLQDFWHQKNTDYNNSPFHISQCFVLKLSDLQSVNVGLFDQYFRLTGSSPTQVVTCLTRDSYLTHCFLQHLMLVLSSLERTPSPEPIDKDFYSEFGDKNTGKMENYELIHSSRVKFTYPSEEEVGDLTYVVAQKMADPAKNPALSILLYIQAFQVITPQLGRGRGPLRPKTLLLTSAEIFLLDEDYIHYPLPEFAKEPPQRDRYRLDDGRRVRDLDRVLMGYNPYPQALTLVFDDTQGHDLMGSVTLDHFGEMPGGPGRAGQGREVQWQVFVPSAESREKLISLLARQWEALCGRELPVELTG
Summary of the method: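 Crude P2 membranes from male Sprague–Dawley rat kidney, 0.2–0.5 mg protein. […] Specific binding defined by 10 µM rilmenidine. 11 concentrations from 0.01 to 100 µM, 50 mM Tris-HCl pH 7.4, 45 min at RT. Filtration and scintillation counting; IC50.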

[4] = Displacement of [3H]BFI from imidazoline I2 receptor in Sprague-Dawley rat brain membranes after 45 mins by scintillation counting; type: cell membranes, Membrane; summary of the method: as §1
[5] = species: Rattus norvegicus; test: Displacement of [3H]BFI from imidazoline I2 in Sprague-Dawley rat brain membranes at 1 X 10^6 after 45 mins by scintillation counting; type: cell membranes; conditions: Membrane
[6] = biological target: T3, Alpha-2A adrenergic receptor (Homo sapiens) (UniProt P08913); test: Agonist activity at human adrenoceptor alpha2A expressed in CHOK1 cells assessed as stimulation of agonist-induced [35S]GTPgammaS binding by scintillation counting assay relative to noradrenaline; type: functional, cell-based; conditions: CHO-K1
T3 sequence (whole entry): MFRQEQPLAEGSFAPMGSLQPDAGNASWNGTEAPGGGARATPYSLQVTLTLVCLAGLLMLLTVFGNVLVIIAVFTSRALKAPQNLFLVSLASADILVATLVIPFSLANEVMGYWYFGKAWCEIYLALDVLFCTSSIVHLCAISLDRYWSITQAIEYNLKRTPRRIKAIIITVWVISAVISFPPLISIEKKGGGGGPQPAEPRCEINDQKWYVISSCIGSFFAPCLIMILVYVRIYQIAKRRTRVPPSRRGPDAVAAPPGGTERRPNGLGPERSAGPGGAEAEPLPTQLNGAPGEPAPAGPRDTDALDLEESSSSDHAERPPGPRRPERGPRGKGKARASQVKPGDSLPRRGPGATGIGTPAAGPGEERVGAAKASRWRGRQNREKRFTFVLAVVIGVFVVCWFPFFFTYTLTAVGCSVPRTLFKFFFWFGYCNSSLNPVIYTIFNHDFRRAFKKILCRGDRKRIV
Summary of the method: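 Membranes from CHO-K1 cells stably expressing human α2A-adrenoceptor; 5 µg protein incubated with serial dilutions of agonist and 0.1 nM [35S]GTPγS in Tris buffer pH 7.4 with 1 µM GDP, MgCl2, NaCl, 30 min at RT. Filtered and counted by scintillation. EC50 and intrinsic activity relative to noradrenaline; means from 3 independent experiments.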

Row | SMILES | Ki [1] | Ki [2] | IC50 [3] | Ki [4] | Activity [5] | Emax [6]
1 | CCc1nc2cc(C)c(C)cc2n1CC1=NCCN1.Cl.Cl | 7.41 µM | 12.9 µM | 93.3 µM | 0.081 µM |  | 
2 | Cl.Clc1cccc2c1cnn2CC1=NCCN1 | 0.13 µM | 0.187 µM | 5.15 µM | 2.85 µM |  | 
3 | Cl.Cl.c1ccc(Cc2nc3ccccc3n2CC2=NCCN2)cc1 | 11.2 µM | 30.9 µM | 21 µM |  | inactive | 
4 | COc1cccc2c1cnn2CC1=NCCN1.Cl.Cl | 0.305 µM | 1.67 µM | 32.9 µM | 0.382 µM |  | 
5 | Cc1nn(CC2=NCCN2)c2ccccc12.Cl.Cl | 0.435 µM | 0.095 µM | 21.3 µM | 0.359 µM |  | 
6 | Cc1cccc2c1ncn2CC1=NCCN1.Cl.Cl | 0.273 µM | 1.5 µM | 77.7 µM | 24.4 µM |  | 
7 | Cc1cccc2nn(CC3=NCCN3)nc12.Cl.Cl | 0.499 µM | 1.54 µM | 48.8 µM | 0.078 µM |  | 
8 | Cc1nc2ccccc2n1CC1=NCCN1.Cl.Cl | 1.02 µM | 1.29 µM | 9.39 µM |  | inactive | 
9 | Cl.Fc1cccc2cnn(CC3=NCCN3)c12 | 0.0126 µM | 0.107 µM | 16.4 µM | 0.156 µM |  | 
10 | Cc1ccc2c(cnn2CC2=NCCN2)c1.Cl.Cl | 0.268 µM | 0.363 µM | 45.4 µM | 0.022 µM |  | 
11 | Cc1cc2ncn(CC3=NCCN3)c2cc1C.Cl.Cl | 2.26 µM | 1.5 µM | 74 µM | 28 µM |  | 
12 | CCc1nc2ccccc2n1CC1=NCCN1.Cl.Cl | 5 µM | 5.5 µM | 44.2 µM | 34.1 µM |  | 
13 | Cc1cc2nnn(CC3=NCCN3)c2cc1C.Cl.Cl | 1.56 µM | 8.04 µM | 16.8 µM | 26.3 µM |  | 
14 | Cc1cccc2c1cnn2CC1=NCCN1.Cl | 0.197 µM | 0.409 µM | 12.9 µM | 0.116 µM |  | 
15 | Cl.c1ccc2c(c1)nnn2CC1=NCCN1 | 5.11 µM | 1.34 µM | 56.8 µM | 0.81 µM |  | 
16 | Cc1cc2nn(CC3=NCCN3)nc2cc1C.Cl.Cl | 1.32 µM | 6.07 µM | 0.646 µM | 0.233 µM |  | 
17 | NC[C@H](O)c1ccc(O)c(O)c1 |  |  |  |  |  | 100%
18 | Cl.Cl.c1ccc2c(c1)ncn2CC1=NCCN1 | 3.25 µM | 0.929 µM | 43.9 µM | 6.1 µM |  | 
19 | Cl.Cl.c1ccc(-c2nc3ccccc3n2CC2=NCCN2)cc1 | 7.44 µM | 1.11 µM | 28.1 µM |  | inactive | 
